Data taken from ChEMBL document CHEMBL1795266, “Synthesis and evaluation of monoamidoxime derivatives: toward new antileishmanial compounds” (Eur J Med Chem, 2011).

Key:
J774.A1 = assay: Cytotoxic activity against mouse J774A1 cells after 72 hrs by MTT assay; format: cell-based; conditions: J774.A1, 72 h
Summary of the method: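 J774A.1 macrophages were grown in medium with 10% FCS, 2 mM L-glutamine, penicillin and streptomycin. Cells were seeded at 5 × 10⁴ cells/mL with a concentration range in duplicate (DMSO under 0.5% v/v final) and held 72 h at 37 °C, 6% CO₂. MTT was added at 0.5 mg/mL in RPMI 1640 for 2 h at 37 °C. Formazan was dissolved in DMSO and read at 570 nm. IC50 came from nonlinear regression, as the mean of three independent experiments.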

Leishmania donovani = assay: Antileishmanial activity against Leishmania donovani MHOM/IN/00/DEVI promastigote after 72 hrs by MTT assay; format: functional, organism-based
Summary of the method: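 Promastigotes were seeded at 10⁶ parasites/mL in medium containing penicillin and streptomycin, with a range of compound concentrations in duplicate (DMSO under 0.5% v/v final). After MTT addition, plates stood 6 h at 27 °C and were spun at 900 G for 10 min. The pellet was dissolved in DMSO and read at 570 nm. IC50 (50% loss of metabolic activity versus control) came from nonlinear dose-response regression.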

[1] = Selectivity index, ratio of IC50 for mouse J774A1 cells to IC50 for Leishmania donovani MHOM/IN/OO/DEVI promastigote; format: toxicity, cell-based, J774.A1; conditions: read-out: Ratio IC50

SMILES | IC50 (J774.A1) [µM] | IC50 (Leishmania donovani) [µM] | selectivity ratio [1]
CC1(Cc2ccccc2)CC(S(=O)(=O)c2ccc(C(F)(F)F)cc2)=C(c2ccc(/C(N)=N/O)cc2)O1 (stereo unspecified) | 30.5 | 7.89 | 3.87
CC1(Cc2ccccc2)CC(S(=O)(=O)c2ccc(F)cc2)=C(c2ccc(/C(N)=N/O)cc2)O1 (stereo unspecified) | 45.5 | 7.15 | 6.37
CC1(Cc2ccccc2)CC(S(=O)(=O)c2ccc(Cl)cc2)=C(c2ccc(/C(N)=N/O)cc2)O1 (stereo unspecified) | 27.4 | 7.4 | 3.71
CC1(Cc2ccccc2)CC(S(=O)(=O)c2ccc(Br)cc2)=C(c2ccc(/C(N)=N/O)cc2)O1 (stereo unspecified) | 20.1 | 5.21 | 3.85
CC1(Cc2ccccc2)CC(S(=O)(=O)c2ccc(I)cc2)=C(c2ccc(/C(N)=N/O)cc2)O1 (stereo unspecified) | 11.8 | 6.89 | 1.72
CC1(Cc2ccccc2)CC(S(=O)(=O)c2ccc([N+](=O)[O-])cc2)=C(c2ccc(/C(N)=N/O)cc2)O1 (stereo unspecified) | 50.6 | 19.4 | 2.61
COc1ccc(S(=O)(=O)C2=C(c3ccc(/C(N)=N/O)cc3)OC(C)(Cc3ccccc3)C2)cc1 (stereo unspecified) | 9.03 | 7.49 | 1.21
CC1(Cc2ccccc2)CC(S(=O)(=O)c2ccc(/C(N)=N\O)cc2)=C(c2ccc(C(F)(F)F)cc2)O1 (stereo unspecified) | 11.9 | 8.46 | 1.4
CC1(Cc2ccccc2)CC(S(=O)(=O)c2ccc(/C(N)=N\O)cc2)=C(c2ccc(F)cc2)O1 (stereo unspecified) | 36.2 | 30.7 | 1.18
CC1(Cc2ccccc2)CC(S(=O)(=O)c2ccc(/C(N)=N\O)cc2)=C(c2ccc(Cl)cc2)O1 (stereo unspecified) | 7.05 | 9.87 | 0.71
CC1(Cc2ccccc2)CC(S(=O)(=O)c2ccc(/C(N)=N\O)cc2)=C(c2ccc(Br)cc2)O1 (stereo unspecified) | 9.78 | 8.95 | 1.09
CC1(Cc2ccccc2)CC(S(=O)(=O)c2ccc(/C(N)=N\O)cc2)=C(c2ccc(I)cc2)O1 (stereo unspecified) | 8.08 | 6.63 | 1.22
CC1(Cc2ccccc2)CC(S(=O)(=O)c2ccc(/C(N)=N\O)cc2)=C(c2ccc([N+](=O)[O-])cc2)O1 (stereo unspecified) | 18.5 | 18.8 | 0.98
C[C@@H]1[C@H](O)[C@@H](C)/C=C/C=C/C=C/C=C/C=C/C=C/C=C/[C@H](O[C@@H]2O[C@H](C)[C@@H](O)[C@H](N)[C@@H]2O)C[C@@H]2O[C@](O)(C[C@@H](O)C[C@@H](O)[C@H](O)CC[C@@H](O)C[C@@H](O)CC(=O)O[C@H]1C)C[C@H](O)[C@H]2C(=O)O [AMPHOTERICIN B] | 3.14 | 0.77 | 4.08
COc1cccc2c1C(=O)c1c(O)c3c(c(O)c1C2=O)C[C@@](O)(C(=O)CO)C[C@@H]3O[C@H]1C[C@H](N)[C@H](O)[C@H](C)O1 [DOXORUBICIN] | 0.02 | – | –
N=C(N)c1ccc(OCCCCCOc2ccc(C(=N)N)cc2)cc1 [PENTAMIDINE] | 1.03 | 6.29 | 0.16
